Experiment: Cytotoxicity against pig primary chondrocytes at 1 to 10 uM after 24 hrs by MTT assay
Set-up: species or system Sus scrofa
Method in brief: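 Primary porcine chondrocytes were isolated from diced cartilage with 1.5 mg/mL collagenase 2 in DMEM/10% FCS at 37 °C for 24 h. Cells were seeded at 2.5×10^4 per well and exposed to 1 or 10 μM inhibitor for 24 h. MTT (0.5 mg/mL final) was added for 1 h at 37 °C. Formazan was solubilized in 5% SDS/5 mM HCl overnight and read at 590 nm; n = 3.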

**Q.** With `O=C(CNS(=O)(=O)c1ccc(OCc2ccc(F)cc2Cl)cc1)NO` as the molecule, how does the Activity read?
**A.** Non-toxic
